Data on 29 molecules can be found in ChEMBL document CHEMBL3259718, “Identifying structural determinants of potency for analogs of apelin-13: integration of C-terminal truncation with structure-activity” (Bioorg Med Chem, 2014).

pEC50: −log10 of the molar value. Counter-ions that a name gives are not always drawn. Square brackets hold non-standard residues; d marks the D form. Peptide text beside a SMILES is read from it. * marks the point of attachment. hPhe = N[C@@H](CCc1ccccc1)C(=O)O; Nle = CCCC[C@H](N)C(=O)O; Aoc = NCCCCCCCC(=O)O; Tfa = O=C(C(F)(F)F)*

Data set [1] is described as follows: Retention time of the compound by HPLC analysis. The data set is classed as physicochemical. In a few lines: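 Analytical reverse-phase HPLC on a peptide C18 column with a 5–45% acetonitrile gradient over 30 min. Identity was confirmed by ESI-MS mass.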
For a further data set, the target named is T1, Apelin receptor (Homo sapiens, UniProt P35414).
T1 sequence (P35414 whole entry): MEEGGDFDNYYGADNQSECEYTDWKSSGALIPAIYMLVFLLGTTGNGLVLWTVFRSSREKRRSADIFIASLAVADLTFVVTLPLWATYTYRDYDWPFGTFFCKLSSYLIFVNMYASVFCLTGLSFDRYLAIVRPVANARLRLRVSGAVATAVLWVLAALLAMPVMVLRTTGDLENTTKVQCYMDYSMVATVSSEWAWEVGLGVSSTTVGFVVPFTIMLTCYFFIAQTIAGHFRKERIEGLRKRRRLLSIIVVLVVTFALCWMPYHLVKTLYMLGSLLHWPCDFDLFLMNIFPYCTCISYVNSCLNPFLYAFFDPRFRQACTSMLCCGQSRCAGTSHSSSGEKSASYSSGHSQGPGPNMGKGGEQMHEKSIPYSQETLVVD
Nature of the data set: Agonist activity at APJ receptor (unknown origin) expressed in CHO cells co-expressing with Calphaq16 assessed as calcium mobilization. It counts as functional, cell-based. The note with it: for pEC50: read-out: EC50; for EC50: read-out: pEC50 (converted). A general note: A change in cytosolic calcium serves as a functional read-out for many receptors and channels.

Data set [2] relates to Plasma. Nature of the data set: Drug metabolism in rat plasma assessed as Ac-R-P-Nle-L-A after 15 to 25 mins by ESI-MS analysis. The data set is classed as ADME, cell-free. An outline of the steps: (§1)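 Peptide incubated in rat serum, with aliquots taken over a time course. Samples were run on reverse-phase capillary C18 nano-LC, with mobile phase B rising linearly from 10% to 60% over 55 min at 450 nl/min. Detection was positive-ion nano-ESI Orbitrap MS in data-dependent mode (1 FTMS plus 3 IT-MS/MS cycles, resolution 7500). Fragments were assigned from [M+H]+ masses using peptide ladder predictions.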

Data set [3] relates to Plasma. Briefly: Drug metabolism in rat plasma assessed as Ac-R-P-Nle after 15 to 25 mins by ESI-MS analysis. The data set is classed as ADME, cell-free. An outline of the steps:
as §1

The nature of data set [4]: Half life in rat plasma at pH 7.4 by LC-MS/MS analysis. The data set is classed as ADME, cell-free. An outline of the steps:
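Peptide incubated in rat plasma adjusted to pH 7.4 at 37 °C, with DMSO kept below 2.5%. Reactions were stopped with acetonitrile at 0, 2, 5, 15, 30 and 60 min and clarified by centrifugation. Parent remaining was quantified by UPLC-MS/MS using MRM.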

In turn, `CSCC[C@H](NC(=O)[C@@H]1CCCN1C(=O)CNC(=O)[C@H](CCCCN)NC(=O)[C@H](Cc1cnc[nH]1)NC(=O)[C@H](CO)NC(=O)[C@H](CC(C)C)NC(=O)[C@H](CCCNC(=N)N)NC(=O)[C@@H]1CCCN1C(=O)[C@H](CCCNC(=N)N)NC(=O)[C@@H]1CCC(=O)N1)C(=O)N1CCC[C@H]1C(=O)N[C@@H](Cc1ccccc1)C(=O)O` gave a Retention_time in data set [1] of 17.44 min.
As a reminder, the pEC50 is the EC50 on a negative log10 scale, so that one unit is a factor of ten. In turn, `CC(=O)N[C@@H](CCCNC(=N)N)C(=O)N1CCC[C@H]1C(=O)N[C@@H](CCCCN)C(=O)N[C@@H](CC(C)C)C(=O)N[C@@H](C)C(=O)N[C@@H](C)C(=O)N[C@@H](CCCCN)C(=O)NCC(=O)N1CCC[C@@H]1C(=O)N[C@@H](CC(C)C)C(N)=O` displayed a Retention_time in data set [1] of 13.25 min. At Apelin receptor (cho), the pEC50 was 8.77.
In turn, `CC(=O)N[C@@H](CCCCNC(=O)C(F)(F)F)C(=O)N1CCC[C@H]1C(=O)N[C@@H](CCCNC(=N)N)C(=O)N[C@@H](CC(C)C)C(=O)N[C@@H](C)C(=O)N[C@@H](C)C(=O)N[C@@H](CCCCN)C(=O)NCC(=O)N1CCC[C@H]1C(=O)N[C@@H](CC(C)C)C(N)=O` (Ac-K(Tfa)PRLAAKGPL-NH2) came in with a Retention_time in data set [1] of 17.23 min. In addition, the pEC50 on Apelin receptor was below 5.52.
With `CCCC[C@H](NC(=O)[C@H](C)NC(=O)[C@H](C)NC(=O)[C@H](CC(C)C)NC(=O)[C@H](CCCCN)NC(=O)[C@@H]1CCCN1C(=O)[C@H](CCCNC(=N)N)NC(C)=O)C(=O)NCC(=O)N1CCC[C@H]1C(=O)N[C@@H](CC(C)C)C(N)=O` (Ac-RPKLAA[Nle]GPL-NH2), the Retention_time in data set [1] was 17.64 min. Besides, the pEC50 at Apelin receptor was 8.66.
In the same order, the values of `CC(=O)N[C@@H](CCCNC(=N)N)C(=O)N1CCC[C@H]1C(=O)NCCCCCCCC(=O)N[C@@H](CC(C)C)C(=O)N[C@@H](C)C(=O)N[C@@H](C)C(=O)N[C@@H](C)C(=O)NCC(=O)N1CCC[C@H]1C(=O)N[C@@H](CC(C)C)C(N)=O` (Ac-RP[Aoc]LAAAGPL-NH2) are 22 min and below 5.52.
As to `CCCC[C@H](NC(=O)[C@@H]1CCCN1C(=O)[C@H](CCCNC(=N)N)NC(C)=O)C(=O)N[C@@H](CC(C)C)C(=O)N[C@@H](C)C(=O)N[C@@H](C)C(=O)N[C@@H](CCCCN)C(=O)NCC(=O)N1CCC[C@H]1C(=O)N[C@@H](CC(C)C)C(N)=O` (Ac-RP[Nle]LAAKGPL-NH2), the Retention_time in data set [1] amounted to 16.64 min. For the same molecule, on Apelin receptor, the pEC50 was 8.49.
By half-life is commonly meant the time needed for the level to fall by half in the phase considered. Lower therefore signals rapid decline. As to `CCCC[C@H](NC(=O)[C@H](C)NC(=O)[C@H](C)NC(=O)[C@H](CC(C)C)NC(=O)[C@H](CCCC)NC(=O)[C@@H]1CCCN1C(=O)[C@H](CCCNC(=N)N)NC(C)=O)C(=O)NCC(=O)N1CCC[C@H]1C(=O)N[C@@H](CC(C)C)C(N)=O` (Ac-RP[Nle]LAA[Nle]GPL-NH2), the Drug metabolism result with Plasma [2] and in the data set with Plasma [3] was “metabolite_detected” throughout. Besides, the half-life in data set [4] came out at 2 min. Also, the Retention_time in data set [1] worked out at 16.79 min. Moreover, the pEC50 at Apelin receptor is 7.48.
In the case of `CCCC[C@H](NC(=O)[C@@H]1CCCN1C(=O)[C@H](CCCNC(=N)N)NC(C)=O)C(=O)NCCCCCCCC(=O)N[C@@H](C)C(=O)N[C@@H](C)C(=O)N[C@@H](CCCCN)C(=O)NCC(=O)N1CCC[C@H]1C(=O)N[C@@H](CC(C)C)C(N)=O` (Ac-RP[Nle][Aoc]AAKGPL-NH2), the Retention_time in data set [1] is given as 19.43 min. The pEC50 at Apelin receptor was 6.27.
`CCCC[C@H](NC(=O)[C@@H]1CCCN1C(=O)[C@H](CCCNC(=N)N)NC(C)=O)C(=O)N[C@@H](CCc1ccccc1)C(=O)N[C@@H](C)C(=O)N[C@@H](C)C(=O)N[C@@H](CCCCN)C(=O)NCC(=O)N1CCC[C@H]1C(=O)N[C@@H](CC(C)C)C(N)=O` (Ac-RP[Nle][hPhe]AAKGPL-NH2): in data set [1], the Retention_time worked out at 18.37 min. Further, the pEC50 on Apelin receptor is 7.14.
As for Ac-APRLSHKGPL-NH2, in data set [1], the Retention_time was 13.2 min. The pEC50 on Apelin receptor is 5.86.
Consider Ac-KGPMPF-OH, for which, at Apelin receptor, the EC50 was above 31600 nM.
In data set [1], Ac-KPRLAAKGPL-NH2 returned a Retention_time of 13.08 min. Further, the pEC50 on Apelin receptor is 6.31.
Take Ac-LSHKGPMPF-OH: on Apelin receptor, the EC50 was above 31600 nM.
Consider Ac-RARLAAKGPL-NH2, for which the Retention_time in data set [1] is 13.23 min. The pEC50 at Apelin receptor was 7.51.
Ac-RPALAAKGPL-NH2 came in with a Retention_time in data set [1] of 14.15 min. On Apelin receptor, the pEC50 is 8.05.
Take Ac-RPKFAAKGPL-NH2: in data set [1], the Retention_time is on record as 13.91 min. Also, at Apelin receptor, the pEC50 is 7.36.
In turn, Ac-RPRAAAKGPL-NH2 showed a Retention_time in data set [1] of 11.33 min. Besides, the pEC50 on Apelin receptor is 6.03.
Molecule Ac-RPRLAAAGPL-NH2 gave a Retention_time in data set [1] of 14.93 min. Besides, at Apelin receptor, the pEC50 was 6.20.
For Ac-RPRLAAKGAL-NH2, the Retention_time in data set [1] is reported as 12.37 min. The pEC50 at Apelin receptor was 6.63.
In data set [1], Ac-RPRLAAKGPL-NH2 displayed a Retention_time of 13.64 min. For the same molecule, at Apelin receptor, the pEC50 is 8.96.
On to Ac-RPRLSHKGPF-NH2, for which the Retention_time in data set [1] was found to be 13.43 min. For the same molecule, the pEC50 at Apelin receptor is 8.33.
On the same counts, the results for Ac-RPRLSHKGPL-NH2 are 12.43 min and 8.72.
On to Ac-RPRLSHKGPM-NH2, for which the Retention_time in data set [1] was 11.47 min. Further, the pEC50 on Apelin receptor was 8.36.
On the same counts, the results for Ac-RPRLSHKGPV-NH2 are 10.84 min and 6.16.
Molecule H-QRPRLS-NH2 returned a Retention_time in data set [1] of 15.93 min. Further, on Apelin receptor, the pEC50 is below 5.52.
Consider H-QRPRLSH-NH2, for which, in data set [1], the Retention_time is on record as 13.49 min. Further, at Apelin receptor, the pEC50 was below 5.52.
On the same counts, the results for H-QRPRLSHK-NH2 are 12.94 min and below 5.52.
In the case of H-QRPRLSHKG-NH2, the pEC50 at Apelin receptor is below 5.52.
For the molecule H-QRPRLSHKGP-NH2, the pEC50 on Apelin receptor was 5.63.
